This is one part of a sample in which hits are shown more often than they occur.
KCC2 mod = modulates chloride dependent transport by human KCC2; Q9H2X9; KCC2 cells, thallium flux FluoZin-2 fluorescence; B-score of Tl+ flux slope (higher = more flux/activation; lower = inhibition) at 10 µM; actives 2.2% (n = 190,000); AID 1456;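 active means thallium flux slope and its plate-corrected score both differing from the plate sample mean at a set confidence after two filtering rounds, in either direction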;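 further: slope of fluorescence scaled to starting intensity during 10 to 20 s after thallium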
pCIP destab = compounds decreasing mouse p/CIP protein stability | Q05BA5 | F442A p/CIP-EGFP cells, EGFP fluorescence, 16 h | decrease of EGFP signal, % at 10 µM | actives 0.01% (n = 290,000) | AID 1984;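 active means EGFP signal decrease of at least 30% at 10 µM or well 3 SD below plate mean, unless failing retest; inactive means the rest, including hits failing retest or dose response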
ABCB6 inh 2 = blocks the human ABCB6 transporter | K562-ABCB6 porphyrin accumulation, flow cytometry, 1 h; hits give low values | fluorescence ratio to DMSO, % at 10 µM | actives 0.19% (n = 360,000);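 active means fluorescence ratio to DMSO below 75%, the collection mean minus 3 SD; inconclusive means too few cells collected in the well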;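 further: signal is porphyrin accumulated inside mitochondria; lower ratio means ABCB6 inhibition with less porphyrin fluorescence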
V-ATPase pH = regulators of yeast V-ATPase proton transport; response, % at 10 µM; AID 504577; actives 0.37% (n = 350,000); S. cerevisiae, pHLuorin cytosolic pH fluorescence; in the data active means response mostly above about 7.3%, no sharp cut-off; inactive means mostly below about 5.4%; further: actives read high
Dynein transport = blocks dynein driven cargo transport along microtubules; actives 0.47% (n = 220,000); z-score, hits read low; 3617.4 mouse cells, GR-EGFP nuclear translocation imaging; test concentration mostly 20 µM; stimulated with dexamethasone, 1 µM; hits give low values;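 active means plate z-score of nuclear minus cytoplasmic receptor signal below a set negative limit, without overly bright fluorescence or cell loss, cut at about -3.5 in these data, passing the limit was not always enough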;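 further: z-score of nuclear minus cytoplasmic ring GR-EGFP intensity difference per well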
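Buffer or medium: tet-free, stripped-serum medium; reagent: dexamethasone at 1.0 µM final, 30 min; incubation: 48 h induction, 1 h compound, 30 min dex at 37 °C; measured by: formaldehyde fixation, Hoechst nuclear stain, 10x automated fluorescence imaging; read-out: nuclear-to-cytoplasmic GR-EGFP distribution per well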
KCC2 sec1 = confirmation of human KCC2 transport modulators. shares compounds with KCC2 mod. HEK293-KCC2, thallium flux, FluoZin2 fluorescence; hits give high values. normalised thallium flux (F/F0 slope) at 10 µM. actives 15% (n = 3,700). AID 1713;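 active means thallium flux slope above the same plate's solvent-only control mean plus 3 SD; inconclusive means the two replicate wells disagree; inactive means no significant difference from solvent-only control wells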
KCC2 bumet counter = thallium flux persisting under bumetanide in KCC2 cells, counter-screen secondary assay | shares compounds with KCC2 mod | HEK293-KCC2 + bumetanide/ouabain, thallium flux FluoZin2; hits give high values | normalized thallium flux at 10 µM | actives 49% (n = 3,700) | AID 1714;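 active means thallium entry rate above the same plate's blocked-transporter control wells by more than 3 SD; inconclusive means the two repeat wells disagree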;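 further: raw slope of fluorescence over initial fluorescence between 10 and 20 s after thallium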
KCC2 secondary2 = KCC2 (human) modulation, second secondary assay; AID 1715; normalized thallium flux at 10 µM; shares compounds with KCC2 mod; HEK293-KCC2, thallium flux FluoZin2 fluorescence; actives lie on both sides; F/F0 rise rate, 10–20 s post-thallium; actives 23% (n = 3,700);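 active means thallium flux slope more than 3 SD above or below the plate's solvent-only control mean, mostly below; inconclusive means the two repeat wells disagreed; inactive means no significant shift from solvent-only controls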
HEK counter1 = parental HEK flux effect, counter-screen; shares compounds with KCC2 mod; HEK293 parental cells, thallium flux FluoZin2, ouabain; baseline-ratio fluorescence slope, 10–20 s after thallium; thallium flux rate (normalised fluorescence) at 10 µM; actives 46% (n = 3,700); AID 1716;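 active means thallium flux rate significantly above the same plate's solvent-only control wells, beyond their mean plus 3 SD; inconclusive means the two replicate wells gave conflicting results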
KCC2 ouabain = KCC2 (human) modulation, ouabain retest; shares compounds with KCC2 mod; HEK293-KCC2, thallium flux FluoZin2 fluorescence; bidirectional: low = inhibitor, high = activator; raw Tl+ flux slope (below DMSO = inhibition, above = activation) at 10 µM; actives 48% (n = 3,700);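 active means thallium flux slope beyond 3 SD from same-plate DMSO control mean in most replicates, usually higher, sometimes lower; inconclusive means repeat tests gave conflicting results; inactive means no significant difference from controls in most replicates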;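 further: slope of initial-normalized fluorescence between seconds 10 and 20 after thallium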
HEK293 Tl flux2 = counter-screen for KCC2 modulators: effect in parental HEK293 cells | shares compounds with KCC2 mod | AID 1718 | thallium flux FluoZin-2 fluorescence slope | thallium flux slope at 10 µM | actives 33% (n = 3,700);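 active means thallium flux slope above the same plate's solvent-control mean plus 3 SD in both duplicate wells; inconclusive means duplicate wells that disagreed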;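 further: run without ouabain in cells lacking the KCC2 cotransporter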
Of the large screens only hits and unclear results are named; the others gave an inactive call (follow-up assays come after a bar, where shown).

CCOC(=O)C1CCCN(c2c(NCCCN(CC)c3ccccc3)c(=O)c2=O)C1 (stereo not given)	KCC2 mod 4.6 | KCC2 sec1 inactive | KCC2 bumet counter inactive | KCC2 secondary2 inactive | HEK counter1 inactive | KCC2 ouabain inactive | HEK293 Tl flux2 inactive
CC1CCN(C(=O)Cn2nnc(-c3ccccc3)n2)CC1	none (no result: KCC2 mod, Dynein transport)
O=C(Nc1ccc(F)cc1)C(=O)C1C(=O)Nc2ccccc21 (stereo not given)	none
CC1=CN2C(=N)/C(=C/c3ccco3)C(=O)N=C2S1	none
COc1ccc(CCNc2oc(COc3ccccc3F)nc2C#N)cc1	none (no result: KCC2 mod) | KCC2 sec1 inactive | KCC2 bumet counter 0.0034 | KCC2 secondary2 inactive | HEK counter1 0.0053 | KCC2 ouabain 0.017 | HEK293 Tl flux2 inactive
Cc1cc(C)c(NC(=O)CS(=O)CC(=O)Nc2ccc(-n3cnnn3)c(C)c2)c(C)c1 (stereo not given)	none (no result: KCC2 mod, Dynein transport)
O=C(/C=C/c1ccc(Cl)c([N+](=O)[O-])c1)Nc1ccc(NC(=O)c2ccco2)cc1	none
CN(C)S(=O)(=O)c1ccc(NC(=O)CSc2ncnc3ccccc23)cc1	KCC2 mod -4.04 | KCC2 sec1 inactive | KCC2 bumet counter inactive | KCC2 secondary2 0.0263 | HEK counter1 inactive | KCC2 ouabain 0.0149 | HEK293 Tl flux2 inactive
CCSc1nnc(NC(=O)c2ccc3ccccc3n2)s1	KCC2 mod 36 | KCC2 sec1 0.032 | KCC2 bumet counter 0.12 | KCC2 secondary2 inactive | HEK counter1 0.088 | KCC2 ouabain 0.072 | HEK293 Tl flux2 0.018
C/C(=N\NC(=S)NCc1ccccc1)c1ccccc1F	none
Cc1ccccc1S(=O)(=O)NC(=O)C1(C)CCN1C(=O)c1ccccc1CCc1ccccc1 (stereo not given)	none (no result: KCC2 mod, pCIP destab, V-ATPase pH, Dynein transport)
O=C(Nc1ccnn1C1CCN(C(=O)c2cnsn2)CC1)c1cccc(F)c1	none (no result: KCC2 mod, Dynein transport)
C=CCNC(=O)NC(=O)CSc1nc2cc([N+](=O)[O-])ccc2n1-c1cccc(C(F)(F)F)c1	KCC2 mod 7.61 | KCC2 sec1 inactive | KCC2 bumet counter 0.0137 | KCC2 secondary2 inactive | HEK counter1 0.0107 | KCC2 ouabain inconclusive | HEK293 Tl flux2 inactive
CCOC(=O)c1cnc(SC)nc1Sc1ccccc1	none (no result: KCC2 mod) | KCC2 sec1 inactive | KCC2 bumet counter inactive | KCC2 secondary2 inactive | HEK counter1 inactive | KCC2 ouabain inactive | HEK293 Tl flux2 inactive
N#C/C(=C\c1cccs1)C(=O)Nc1nccs1	KCC2 mod 9.99 | KCC2 sec1 0.0123 | KCC2 bumet counter 0.0186 | KCC2 secondary2 inactive | HEK counter1 0.013 | KCC2 ouabain inconclusive | HEK293 Tl flux2 0.0119
CCOc1ccc2c(c1)C(=NNC(=O)c1ccncc1)c1cc(OCC)ccc1-2	KCC2 mod 29.8 | KCC2 sec1 0.0146 | KCC2 bumet counter 0.033 | KCC2 secondary2 inactive | HEK counter1 0.0179 | KCC2 ouabain 0.0792 | HEK293 Tl flux2 0.0119
CCCCn1nnnc1SCC(=O)NCc1ccco1	KCC2 mod 4.5 | KCC2 sec1 inactive | KCC2 bumet counter inactive | KCC2 secondary2 inactive | HEK counter1 inactive | KCC2 ouabain inactive | HEK293 Tl flux2 inconclusive
Cc1ccc(-c2n[nH]c(=S)n2/N=C/c2sccc2C)cc1	KCC2 mod 18.6 | KCC2 sec1 inactive | KCC2 bumet counter 0.0212 | KCC2 secondary2 inactive | HEK counter1 0.0149 | KCC2 ouabain 0.0246 | HEK293 Tl flux2 0.0168
Cc1nc2ccccc2c2c1C(=O)N(c1ccc(C(=O)O)cc1)C2=O	none
O=C(Nc1cccnc1)c1ccc(COc2ccccc2Br)o1	KCC2 mod -4.98 | KCC2 sec1 inactive | KCC2 bumet counter inactive | KCC2 secondary2 0.0223 | HEK counter1 inactive | KCC2 ouabain inconclusive | HEK293 Tl flux2 inactive
CCOc1cc(N2CCOCC2)c(OCC)cc1NS(=O)(=O)c1ccc2c(c1)CC(=O)N2	none (no result: KCC2 mod, pCIP destab, V-ATPase pH, Dynein transport)
COc1ccc(OCC(=O)Nc2ccc(OC)c(S(=O)(=O)N3CCCCC3)c2)cc1	none (no result: KCC2 mod, pCIP destab, Dynein transport)
CC(C)n1c(SCC(=O)NCc2ccco2)nc2c1c(=O)n(C)c(=O)n2C	none
S=c1[nH]nc(COc2ccc(Cl)cc2)n1Cc1ccco1	KCC2 mod 10 | KCC2 sec1 inactive | KCC2 bumet counter 0.057 | KCC2 secondary2 inactive | HEK counter1 0.012 | KCC2 ouabain 0.028 | HEK293 Tl flux2 inconclusive
S=C(Nc1ccccc1)Nc1nc2ccccc2n1CCOc1ccccc1	KCC2 mod 29 | KCC2 sec1 0.011 | KCC2 bumet counter 0.059 | KCC2 secondary2 inactive | HEK counter1 0.017 | KCC2 ouabain 0.036 | HEK293 Tl flux2 inconclusive
C/C(=N\NC(=O)c1nc2ccccn2c1C)c1cc2ccccc2o1	KCC2 mod 16 | KCC2 sec1 inactive | KCC2 bumet counter 0.065 | KCC2 secondary2 0.047 | HEK counter1 0.036 | KCC2 ouabain 0.05 | HEK293 Tl flux2 0.039
O=C(NCc1ccccc1C(F)(F)F)C1CC(c2cccc(F)c2)=NO1 (stereo not given)	KCC2 mod -2.66 | KCC2 sec1 inactive | KCC2 bumet counter inactive | KCC2 secondary2 inactive | HEK counter1 inactive | KCC2 ouabain inactive | HEK293 Tl flux2 inactive
CC(=O)N1CCCc2cc(S(=O)(=O)CCC(=O)N3CCN(c4cccc(C)c4)C(C)C3)ccc21 (stereo not given)	KCC2 mod -3.6 | KCC2 sec1 inactive | KCC2 bumet counter inactive | KCC2 secondary2 inactive | HEK counter1 inactive | KCC2 ouabain inactive | HEK293 Tl flux2 inactive
CC(=O)CCn1c(=O)n(CCC(C)=O)c(=O)n(CCC(C)=O)c1=O	none | KCC2 sec1 inactive | KCC2 bumet counter inconclusive | KCC2 secondary2 inactive | HEK counter1 inactive | KCC2 ouabain inactive | HEK293 Tl flux2 inconclusive
O=C(COC(=O)CCN=C1NS(=O)(=O)c2ccccc21)NC1CCCCCCC1	none
Cc1cccc(Cc2cnc(N3C(=N)SC(c4ccccc4)C3=O)s2)c1 (stereo not given)	none
